# An excerpt weighted towards active compounds, which were near 2.1% of everything screened.
# FXIIa inh 1536 = blocks human coagulation factor XIIa protease activity. purified FXIIa, Boc-QGR-AMC fluorogenic substrate, 2 h. inhibition, % at 5 µM. P00748. actives 0.3% (n = 220,000); in the data active = inhibition above about 40%;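 note: 0% = enzyme with no compound and 100% = blank without enzyme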
# Thrombin inh = inhibitors of human thrombin; alpha-thrombin, Boc-VPR-AMC fluorogenic substrate cleavage; inhibition, % at 5 µM; actives 0.26% (n = 220,000);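 active = inhibition at or above 40%; inactive = inhibition below 40%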;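 note: 0% = enzyme with no compound and 100% = wells without enzyme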
#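 Test system: human alpha-thrombin protein / Dosing: one concentration per compound, 5 µM, with 0.2% DMSO / Medium: pH 7.5 Tris-saline with Tween 20 / Benchmarks: no-compound enzyme wells and no-enzyme blanks / Read-out basis: percent inhibition of thrombin substrate cleavage / Timing: reaction at room temperature / Measured by: fluorescence, ex 355 nm, em 460 nm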
# FXIa inh 1536 = factor XIa (human) inhibition; purified FXIa, Boc-Glu-Ala-Arg-AMC fluorogenic substrate; inhibition, % at 5 µM; actives 0.14% (n = 220,000); AID 798;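 active = inhibition of at least 40%; inactive = inhibition below 40%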;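 note: fluorescence of freed AMC excited at 355 nm; 0% = enzyme without compound and 100% = no enzyme blank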
# KLK5 inh = blocks human kallikrein 5 protease activity. actives 0.59% (n = 210,000). AID 873. recombinant hK5, fluorogenic AMC substrate cleavage. inhibition, % at 5 µM. Q9Y337;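 active = inhibition of 40% or more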;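 note: 0% = enzyme controls without compound and 100% = no-enzyme blanks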
# EP2 mod = EP2 receptor (human) modulation; P43116; EP2-expressing cells, cAMP HTRF FRET, PGE2 co-stimulation; induction, % at 25 µM; actives 0.83% (n = 260,000); AID 940;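 active = compounds whose cAMP rise, as percent of the full-agonist control response, exceeds 60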;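 note: rat C6 glioma line stably carrying human EP2 under a CMV promoter; the protocol text gives 20 µM as final concentration; 100% = response of wells given 1 µM PGE2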
# Target sequence (P43116 whole entry, looked up): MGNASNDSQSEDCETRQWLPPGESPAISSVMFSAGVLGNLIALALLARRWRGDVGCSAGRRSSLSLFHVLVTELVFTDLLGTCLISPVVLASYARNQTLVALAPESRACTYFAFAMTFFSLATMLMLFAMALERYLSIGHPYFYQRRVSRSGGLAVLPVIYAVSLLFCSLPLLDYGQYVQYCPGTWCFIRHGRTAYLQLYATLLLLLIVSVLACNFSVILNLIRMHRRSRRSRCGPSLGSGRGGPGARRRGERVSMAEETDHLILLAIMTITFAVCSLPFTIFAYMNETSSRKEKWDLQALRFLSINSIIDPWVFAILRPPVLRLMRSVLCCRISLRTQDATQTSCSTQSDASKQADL
# EP2 antag = blocks the human prostaglandin E2 receptor EP2; C6 glioma cells expressing human EP2, cAMP TR-FRET; cells stimulated with saturating PGE2; actives 0.52% (n = 260,000); inhibition, % at 25 µM; P43116;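 active = percent inhibition above 40 after rounding to a whole number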;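 note: rat C6 glioma host cells with rolipram phosphodiesterase inhibitor present; the protocol text gives 20 µM as final concentration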
# Active calls of the source: *; nt = no result given.
SMILES,FXIIa inh 1536,Thrombin inh,FXIa inh 1536,KLK5 inh,EP2 mod,EP2 antag
O=C1C(=O)c2c(C(=O)c3ccccc3)coc2-c2ccccc21,17,8,3,-11,-33,45*
O=C(O)CCC(=O)Nc1ccc(CN2CCCC2)cc1,nt,nt,nt,nt,-4,6
CCN(C(=O)COC(=O)/C=C/c1c(C)nn(-c2ccccc2)c1C)C1CCS(=O)(=O)C1 (stereo not given),26,14,43*,32,14,4
Cc1cc2c(C)ccc(C)c2nc1SCC(=O)c1cccs1,3,7,3,9,63*,4
CCc1ccc(OCc2nnc(SCC(=O)Nc3ccccc3Br)n2CC)cc1,nt,nt,nt,nt,40,6
Cc1ccc(C)c2[nH]c(=O)c(CN(CCCN3CCCC3=O)S(=O)(=O)c3ccc(F)cc3)cc12,nt,nt,nt,nt,-15,10
Cc1cc2ccccc2n2c(=O)n(CC(=O)NC3CCCC3)nc12,nt,nt,nt,nt,-17,11
CCOC(=O)NC(=O)CSc1nc2ccc([N+](=O)[O-])cc2[nH]1,27,14,31,44*,-42,0
O=S(=O)(O)c1cc(O)c2c(O)c(N=Nc3cccc4ccccc34)c(S(=O)(=O)O)cc2c1,nt,nt,nt,nt,-14,57*
Cc1nnc(NC(=O)CSc2nnc(-c3ccoc3C)n2-c2cccc(Cl)c2)s1,nt,nt,nt,nt,-3,15
COc1ccc(-c2cc(C(=O)OCC(C)=O)c3cc(Br)ccc3n2)cc1,nt,nt,nt,nt,54,18
CCC(C)Nc1nc(N)c([N+](=O)[O-])c(Nc2cc(OC)ccc2OC)n1 (stereo not given),7,-4,-1,2,36,4
Cc1ccc(-c2cc(N)c(=O)n(CC(=O)NCC3CCCO3)n2)o1 (stereo not given),nt,nt,nt,nt,-11,3
O=C(Nc1nnc(-c2ccccc2)o1)c1nc2ccccc2s1,8,-3,1,-23,-14,45*
CC(=O)COC(=O)c1cc(-c2ccc(Cl)cc2)nc2ccccc12,nt,nt,nt,nt,-18,12
Cc1cc(Cl)ccc1N=c1ssnc1Cl,12,3,4,-9,-55,76*
CC1=C(C(=O)OCC2CCCO2)C(c2ccc(C)o2)C2=C(CC(c3ccc(N(C)C)cc3)CC2=O)N1 (stereo not given),11,4,-1,-2,-9,10
Cc1ccc(C)n1-c1ccccc1N1CCCCC1,-1,3,-4,-6,63*,5
O=C(CN1C(=O)[C@H]2CCCN2C(=O)c2ccccc21)Nc1ccc2c(c1)OCO2,nt,nt,nt,nt,-17,5
COc1cc(OC)cc(C(=O)N2CCN(Cc3ccccc3C(F)(F)F)CC2)c1,40*,7,2,12,-14,2
C/C=C(\C)C(=O)OC1c2c(ccc3ccc(=O)oc23)OC(C)(C)C1OC(C)=O (stereo not given),39,-5,45*,-3,-42,15
CC1=C(C(=O)OCC2CCCO2)C(c2ccc(C)o2)C2=C(CC(c3ccc(F)cc3)CC2=O)N1 (stereo not given),51*,3,36,-10,14,21
O=C(O)C1CCN(c2ccc(Cl)nn2)CC1,9,55*,-2,1,23,12
COc1ccc(-c2ccc(S(=O)(=O)n3nc(OC(=O)c4cccs4)cc3N)cc2)cc1,13,7,9,9,-12,12
CCOC(=O)CSc1nnc(NC(=O)c2cc([N+](=O)[O-])cc([N+](=O)[O-])c2)s1,21,92*,13,18,-5,5
SMILES,FXIIa inh 1536,Thrombin inh,FXIa inh 1536,KLK5 inh,EP2 mod,EP2 antag
COCCNC(=O)Cn1cc(/C=C2/C(=O)NC(=O)N(c3ccc4ccccc4c3)C2=O)c2ccccc21,nt,nt,nt,nt,-66,10
O=C1CN2CCN(CC2)CC(=O)Nc2ccc(cc2)S(=O)(=O)c2ccc(cc2)NC(=O)CN2CCN(CC2)CC(=O)Nc2ccc(cc2)S(=O)(=O)c2ccc(cc2)N1,nt,nt,nt,nt,13,51*
O=C(COc1ccc(S(=O)(=O)N2CCCC2)cc1)NCc1ccc2c(c1)OCO2,nt,nt,nt,nt,1,10
COCCn1nnnc1C(c1ccc(N(C)C)cc1)N1CCN(c2ccc(OC)cc2)CC1 (stereo not given),nt,nt,nt,nt,2,11
O=C1c2ccccc2N[C@H](c2cc(Cl)cc(Cl)c2O)N1CCc1ccccn1,nt,nt,nt,nt,8,55*
CCn1c(COc2ccccc2OC)nnc1SCC(=O)Nc1ccccc1F,nt,nt,nt,nt,-2,7
COc1ccc(OC)c(NC(=O)CC2C(=O)NCCN2C(=O)Nc2cccc(Cl)c2)c1 (stereo not given),45*,23,10,31,-12,11
CCOC(=O)c1cc2occc2n1Cc1c(F)cccc1Cl,4,-8,-6,-3,44,19
COC(=O)C1=C(C)N(C)C(=O)NC1c1ccc(N2CCOCC2)cc1 (stereo not given),nt,nt,nt,nt,-14,8
